Series [1] can be described thus: Octanol-water distribution coefficient, logD of the compound at pH 7.4 by HPLC-based analysis. It counts as physicochemical.
The nature of series [2]: Aqueous solubility of the compound at pH 2 by HPLC analysis. It counts as physicochemical. The settings on record: aqueous solution. Summed up: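 Aqueous solubility was measured at pH 2.0 with an in-house HPLC assay. Values are reported as bins: ≤10 μM, 10–20 μM, 20–40 μM, 40–80 μM and ≥80 μM.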
For series [3], the system named is Plasmodium falciparum. Put plainly: Antiplasmodial activity against artemisinin-resistant Plasmodium falciparum ARC08-022 assessed as inhibition of parasite growth incubated for 48 hrs by time zero-[3H]hypoxanthine incorporation assay. Format: functional, organism-based.
For series [4], the system named is Plasmodium falciparum. Put plainly: Antimalarial activity against chloroquine-resistant Plasmodium falciparum Dd2 assessed as inhibition of parasite growth incubated for 72 hrs by SYBR green I-based DNA quantification assay. The following applies: Dd2, 72 h. Format: functional, organism-based.
Series [5] in a line: Octanol-water distribution coefficient, logD of the compound at pH 3 by HPLC-based analysis. Format: physicochemical.
The subject of series [6] is Plasmodium falciparum. Put plainly: Antiplasmodial activity against chloroquine-sensitive Plasmodium falciparum D6 assessed as inhibition of parasite growth incubated for 48 hrs by time zero-[3H]hypoxanthine incorporation assay. Format: functional, organism-based.
Series [7] can be described thus: Cytotoxicity against human HepG2 cells assessed as reduction in cell viability incubated for 48 hrs by MTS assay. Format: toxicity, cell-based. Summed up: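 HepG2 human hepatoma cells were seeded at 2,500 cells/well in 384-well plates and incubated 24 h. Serial compound dilutions (0–40 μM range) were added, then cells were incubated a further 48 h.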
In general terms: Tetrazolium assays rely on reduction of a dye to a coloured formazan, in cell work by metabolically active cells.

Series [8] in a line: Selectivity index, ratio of EC50 for cytotoxicity against human HepG2 cells to EC50 for antimalarial activity against chloroquine-resistant Plasmodium falciparum Dd2. Format: toxicity, cell-based. The settings on record: read-out: Ratio EC50. Summed up: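 Human HepG2 hepatoma cells were seeded at 2,500 cells/well and grown 24 h. Serial dilutions of compound (0–40 μM) were then added for another 48 h. […] SI = EC50(HepG2)/EC50(Dd2).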

Series [9] can be described thus: Aqueous solubility of the compound at pH 6.5. The settings on record: aqueous solution.
The test system of series [10] is Plasmodium falciparum. Put plainly: Selectivity for antiplasmodial activity for chloroquine-sensitive Plasmodium falciparum 3D7 over antiplasmodial activity against artemisinin-resistant Plasmodium falciparum ARC08-022. It counts as functional.
For series [11], the system named is Plasmodium falciparum. Put plainly: Selectivity for antiplasmodial activity for chloroquine-resistant Plasmodium falciparum Dd2 over antiplasmodial activity against artemisinin-resistant Plasmodium falciparum ARC08-022. It counts as functional.
Series [12] deals with Plasmodium falciparum. Put plainly: Selectivity for antiplasmodial activity for chloroquine-sensitive Plasmodium falciparum 3D7 over antiplasmodial activity against chloroquine-sensitive Plasmodium falciparum D6. Format: functional.
Series [13] deals with Plasmodium falciparum. Put plainly: Selectivity for antiplasmodial activity for chloroquine-resistant Plasmodium falciparum Dd2 over antiplasmodial activity against chloroquine-sensitive Plasmodium falciparum D6. It counts as functional.

≈ marks a conversion by molar mass, not a printed value.

In general, logD refers to the decadic logarithm of the distribution of all forms, ionised or not, between an organic phase and buffer at a given pH. A low value points to lower lipophilicity. As a reminder, the solubility is the dissolved amount per volume that the medium holds. By EC50 is commonly meant the concentration needed to bring the measured effect to its halfway point. Turning to `OC(CN1CCC2(CCc3ccc4ccccc4c3O2)CC1)c1ccc(F)c(F)c1` (configuration not stated), the logD in series [1] worked out at 4; in series [5] it was 3.05. The values for the solubility in series [2] and in series [9] were 40 µM (≈ 16.4 µg/mL) and at most 10 µM, respectively. Moreover, the EC50 was determined as 0.97 µM in series [3], 0.53 µM in series [4] and 0.31 µM in [6]. Moreover, the concentration for a half-maximal effect (EC50) at 48 h in series [7] was over 20 µM. Moreover, the selectivity ratio in series [8] is over 10.4.
On to `O=C1CC2(CCNCC2)Oc2c1ccc1ccccc21`, for which the results for the logD in series [1] and in series [5] were 1.78 and 1.48, respectively. The solubility in series [2] and in [9] was at least 80 µM in each case. For the same compound, the EC50 in series [4] came to 2.27 µM. For the same compound, in series [7], the EC50 at 48 h amounted to 7 µM. Also, in [8], the selectivity ratio amounted to 3.2.
With `O=C1CC2(CCN(CCC3CCCCC3)CC2)Oc2c1ccc1ccccc21`, the logD is on record as 4.5 in series [1] and 2.99 in series [5]. In addition, the solubility stood at 20 µM (≈ 7.55 µg/mL) in series [2] and 10 µM (≈ 3.78 µg/mL) in [9]. Also, the EC50 in [4] amounted to 0.71 µM. Moreover, the half-maximal effective concentration (EC50) at 48 h in series [7] was determined as 16 µM. Moreover, in [8], the selectivity ratio came to 31.2.
With `c1ccc2c3c(ccc2c1)CCC1(CCNCC1)O3`, the logD in [1] stood at 2.33; in [5] it was 1.97. Further, the solubility in series [2] was determined as 40 µM (≈ 10.1 µg/mL); in series [9], 20 µM (≈ 5.07 µg/mL). In addition, in series [4], the EC50 was over 2.5 µM. The EC50 at 48 h in series [7] was over 20 µM. The selectivity ratio in series [8] came out at 4.
As for `OC1CC2(CCN(CCC3CCCCC3)CC2)Oc2c1ccc1ccccc21` (configuration not stated), the values for the logD in [1] and in series [5] were 3.54 and 2.97, respectively. In addition, the solubility in [2] worked out at 40 µM (≈ 15.2 µg/mL); in series [9], 20 µM (≈ 7.59 µg/mL). The EC50 in series [3] worked out at 0.63 µM; in series [4] it was 0.5 µM; in series [6] it was 0.5 µM. The EC50 at 48 h in series [7] came to 14 µM. In addition, the selectivity ratio in [8] amounted to 35.1.
`OC(CN1CCC2(CC1)CC(O)c1ccc3ccccc3c1O2)c1ccc(F)c(F)c1` (configuration not stated): the Selectivity ratio in series [10], in [11], in series [12] and in series [13] was 3 throughout. The concentration for a half-maximal effect (EC50) in [3] is 1.81 µM; in [4], 0.32 µM; in [6], 1.48 µM. Moreover, the EC50 at 48 h in series [7] is over 20 µM. Further, the selectivity ratio in [8] was over 53.3.
In the case of `O=C(CN1CCC2(CC1)CC(=O)c1ccc3ccccc3c1O2)c1ccc(F)c(F)c1`, the logD is 1.82 in [1] and 1.52 in [5]. Besides, the solubility in [2] and in [9] was 40 µM (≈ 16.9 µg/mL) throughout. In [4], the EC50 came to 1.3 µM. Also, in series [7], the EC50 at 48 h was found to be 4 µM. The selectivity ratio in [8] worked out at 2.7.
In the case of `OC1CC2(CCN(CCc3ccc(F)c(F)c3)CC2)Oc2c1ccc1ccccc21` (configuration not stated), the results for the logD in series [1] and in [5] were 3.15 and 2.62, respectively. Besides, the solubility in series [2] and in [9] was at least 80 µM throughout. In addition, the EC50 in [4] amounted to 0.53 µM. In addition, in series [7], the EC50 at 48 h is over 20 µM. Further, in series [8], the selectivity ratio was over 32.5.
As for `CCN1CCC2(CC1)CC(=O)c1ccc3ccccc3c1O2`, the logD in [1] is recorded as 2.19; in series [5] it was 1.65. Further, the solubility in series [2] and in [9] was at least 80 µM in each case. The EC50 in series [4] was over 2.5 µM. The EC50 at 48 h in [7] came to 18 µM. Besides, the selectivity ratio in series [8] turned out to be 4.7.
Consider `O=C1CC2(CCN(CC(O)c3ccc(F)c(F)c3)CC2)Oc2c1ccc1ccccc21` (configuration not stated), for which the logD worked out at 4.51 in [1] and 2.79 in [5]. Also, the solubility in series [2] was at least 80 µM; in series [9], at most 10 µM. Further, the EC50 in [4] worked out at 0.85 µM. For the same compound, in series [7], the EC50 at 48 h was over 20 µM. In series [8], the selectivity ratio is over 6.1.
Consider `O=C(CN1CCC2(CC1)CC(O)c1ccc3ccccc3c1O2)c1ccc(F)c(F)c1` (configuration not stated), for which the values for the logD in series [1] and in [5] were 0.89 and 1.53, respectively. In addition, the solubility in series [2] and in series [9] was 20 µM (≈ 8.47 µg/mL) in each case. Further, the EC50 in series [4] is over 2.5 µM. Moreover, the EC50 at 48 h in series [7] is 33 µM. Also, the selectivity ratio in series [8] is under 6.7.
Turning to `CCN1CCC2(CC1)CC(O)c1ccc3ccccc3c1O2` (configuration not stated), the logD in series [1] was 1.88; in [5], 1.51. For the same compound, the solubility in [2] and in series [9] was 20 µM (≈ 5.95 µg/mL) throughout. Further, the EC50 in series [4] was over 2.5 µM. Also, the EC50 at 48 h in [7] amounted to 16 µM. Moreover, the selectivity ratio in series [8] worked out at 3.2.
On to `O=C1CC2(CCN(CCc3ccc(F)c(F)c3)CC2)Oc2c1ccc1ccccc21`, for which the logD in [1] is listed as 3.81; in [5], 2.56. Further, the solubility is at least 80 µM in series [2] and 10 µM (≈ 4.07 µg/mL) in series [9]. Besides, the figures for the EC50 in series [3], in series [4] and in series [6] were 0.86 µM, over 2.5 µM and 0.26 µM, respectively. Moreover, in series [7], the half-maximal effective concentration (EC50) at 48 h was over 20 µM. Also, in series [8], the selectivity ratio came out at 4.
Take `OC1CC2(CCN(CCc3ccc(Cl)c(Cl)c3)CC2)Oc2c1ccc1ccccc21` (configuration not stated): the EC50 in series [3] turned out to be 2.01 µM; in series [4], 2.1 µM; in [6], 1.32 µM.
